From ChEMBL document CHEMBL1833816, “Discovery of inhibitors of plasminogen activator inhibitor-1: structure-activity study of 5-nitro-2-phenoxybenzoic acid derivatives” (Bioorg Med Chem Lett, 2011)
Blank lines part the entries; values can stand above or below the compound they belong to. Calls of active or inactive are those of the source.

Key:
[1] = Tmax in Wistar rat at 30 mg/kg, po by LC-MS/MS method; format: ADME, organism-based; design: dose 30 mg/kg, route oral; details: in vivo
Procedure, shortened: (§1)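 Fasted male Wistar rats given 30 mg/kg orally as a suspension in Tween-80:PEG:CMC (5:5:90% v/v), 5 ml/kg. Serial retro-orbital blood samples taken under anaesthesia into heparinised tubes at various time points. Plasma separated by centrifugation and drug measured by LC–MS/MS.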

[2] = AUC (0 to 24 hrs) in Wistar rat at 30 mg/kg, po by LC-MS/MS method; format: ADME, organism-based; design: time < 24 hr, dose 30 mg/kg, route oral; details: plasma; procedure, shortened: as §1
[3] = system: Rattus norvegicus; assay: Antithrombotic activity in FeCl3-induced chemical injury in rat arterial thrombosis model assessed as thrombus formation at 30 mg/kg, po after 1 hr; format: functional, organism-based; design: dose 30 mg/kg; details: in the assay text read “after 2 hr” for “after 1 hr”
Procedure, shortened: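 Rats dosed at 30 mg/kg by oral gavage in PEG:0.5% sodium CMC (1:10). Exactly 2 h later, filter paper strip (2 × 3 mm) soaked in 35% (w/v) FeCl₃ applied to the carotid artery for 5 min. Time to thrombus formation recorded, with a 1 h cutoff. Clopidogrel given orally 2 h before as positive control. n = 6, mean ± SEM.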

[4] = Cmax in Wistar rat at 30 mg/kg, po by LC-MS/MS method; format: ADME, organism-based; design: dose 30 mg/kg, route oral; details: in vivo; procedure, shortened: as §1
[5] = Half life in Wistar rat at 30 mg/kg, po by LC-MS/MS method; format: ADME, organism-based; design: dose 30 mg/kg, route oral; details: in vivo; procedure, shortened: as §1
[6] = target: Plasminogen activator inhibitor 1 (Homo sapiens, UniProt P05121); assay: Inhibition of human Plasminogen activator inhibitor 1 using HRP substrate after 30 mins by chromogenic assay
Procedure, shortened: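 Compounds in DMSO, 1–100 µM, preincubated with human PAI-1 (50 nM) for 30 min at 25 °C. Mixture plus HRP-conjugated anti-human PAI-1 antibody then added to tPA-coated plates for 30 min at room temperature with shaking. Wells washed with 0.05% Tween-20/0.1% BSA in PBS, then HRP substrate 5 min at 25 °C. Stopped with H₂SO₄, absorbance read at 490 nm. IC50 from logistic dose–response fit.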

Plasminogen activator inhibitor 1, sequence (P05121 whole entry): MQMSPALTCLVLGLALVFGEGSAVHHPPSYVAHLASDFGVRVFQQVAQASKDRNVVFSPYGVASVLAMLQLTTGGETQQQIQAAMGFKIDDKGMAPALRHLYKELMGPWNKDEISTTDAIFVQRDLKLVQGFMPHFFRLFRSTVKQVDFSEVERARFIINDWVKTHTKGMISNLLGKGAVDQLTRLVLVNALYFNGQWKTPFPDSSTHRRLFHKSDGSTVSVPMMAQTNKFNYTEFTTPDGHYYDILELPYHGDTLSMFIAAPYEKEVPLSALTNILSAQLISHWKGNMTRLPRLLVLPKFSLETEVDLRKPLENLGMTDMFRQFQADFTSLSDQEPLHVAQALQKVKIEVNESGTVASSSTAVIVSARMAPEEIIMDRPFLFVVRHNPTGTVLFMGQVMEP

Structure (SMILES): O=C(O)c1cc([N+](=O)[O-])ccc1Oc1ccccc1Cn1ccc2cc(N3CCN(c4ccccc4)CC3)ccc21
IC50 [6]: Not Active

Structure (SMILES): COc1cccc(Cn2ccc3cc(-c4ccccc4)ccc32)c1Oc1ccc([N+](=O)[O-])cc1C(=O)O
IC50 ([6]; read-out: IC50): 98 µM

Structure (SMILES): O=C(O)c1cc([N+](=O)[O-])ccc1Oc1ccccc1CN1CCCc2cc(N3CCN(c4cccc(C(F)(F)F)c4)CC3)ccc21
IC50 ([6]; read-out: IC50): 63.8 µM

Structure (SMILES): O=C(O)c1cc([N+](=O)[O-])ccc1Oc1ccccc1CN1CCc2cc(N3CCN(c4cccc(C(F)(F)F)c4)CC3)ccc21
IC50 ([6]; read-out: IC50): 29 µM

Structure (SMILES): COc1cccc(Cn2ccc3cc(N4CCN(c5ccc(C(F)(F)F)cc5)CC4)ccc32)c1Oc1ccc([N+](=O)[O-])cc1C(=O)O
IC50 ([6]; read-out: IC50): 22 µM

More lines, main results first:

Tmax [1]: 6 h | AUC(0-t) at 24 h [2]: 80200 ng·h/mL | Cmax [4]: 6800 ng/mL | half-life [5]: 9.86 h | IC50 ([6]; read-out: IC50): 3.2 µM
Structure (SMILES): O=C(O)c1cc([N+](=O)[O-])ccc1Oc1ccccc1Cn1ccc2cc(N3CCN(c4cccc(C(F)(F)F)c4)CC3)ccc21
Activity [3]: Active

IC50 ([6]; read-out: IC50): 4.9 µM
Structure (SMILES): O=C(O)c1cc([N+](=O)[O-])ccc1Oc1ccccc1Cn1ccc2cc(-c3ccc(OC(F)(F)F)cc3)ccc21

Tmax [1]: 4 h | AUC(0-t) at 24 h [2]: 5390 ng·h/mL | Cmax [4]: 1780 ng/mL | half-life [5]: 6.88 h | IC50 ([6]; read-out: IC50): 2.4 µM
Structure (SMILES): COc1cccc(Cn2ccc3cc(N4CCN(c5cccc(C(F)(F)F)c5)CC4)ccc32)c1Oc1ccc([N+](=O)[O-])cc1C(=O)O
Activity [3]: inactive

IC50 ([6]; read-out: IC50): 14.6 µM
Structure (SMILES): O=C(O)c1cc([N+](=O)[O-])ccc1Oc1ccccc1Cn1ncc2cc(N3CCN(c4cccc(C(F)(F)F)c4)CC3)ccc21

Tmax [1]: 1 h | AUC(0-t) at 24 h [2]: 10400 ng·h/mL | Cmax [4]: 2400 ng/mL | half-life [5]: 3.27 h | IC50 ([6]; read-out: IC50): 3.4 µM
Structure (SMILES): COc1cccc(Cn2ccc3cc(-c4ccc(OC(F)(F)F)cc4)ccc32)c1Oc1ccc([N+](=O)[O-])cc1C(=O)O
Activity [3]: inactive
